Reference: ChEMBL document CHEMBL3102739, “Synthesis and antiproliferative activity of conformationally restricted 1,2,3-triazole analogues of combretastatins in the sea urchin embryo model and against human cancer cell lines” (Bioorg Med Chem, 2014)

What was measured:
MDA-MB-468 = assay: Growth inhibition of human MDA-MB-468 cells after 48 hrs by SRB assay; type: functional; settings: MDA-MB-468, 48 h
[1] = Growth inhibition of human Hs578T cells after 48 hrs by SRB assay; type: functional; settings: Hs-578T
BT-549 = assay: Growth inhibition of human BT549 cells after 48 hrs by SRB assay; type: functional; settings: BT-549, 48 h
MDA-MB-231 = assay: Growth inhibition of human MDA-MB-231 cells after 48 hrs by SRB assay; type: functional; settings: MDA-MB-231, 48 h
DU-145 = assay: Growth inhibition of human DU145 cells after 48 hrs by SRB assay; type: functional; settings: DU-145, 48 h
MCF7 = assay: Growth inhibition of human MCF7 cells after 48 hrs by SRB assay; type: functional; settings: MCF7, 48 h
[2] = Growth inhibition of human UO31 cells after 48 hrs by SRB assay; type: functional; settings: UO-31, 48 h
PC-3 = assay: Growth inhibition of human PC3 cells after 48 hrs by SRB assay; type: functional; settings: PC-3, 48 h
TK-10 = assay: Growth inhibition of human TK10 cells after 48 hrs by SRB assay; type: functional; settings: TK-10, 48 h
[3] = Growth inhibition of human RXF393 cells after 48 hrs by SRB assay; type: functional; settings: RXF 393, 48 h
SN12C = assay: Growth inhibition of human SN12C cells after 48 hrs by SRB assay; type: functional
ACHN = assay: Growth inhibition of human ACHN cells after 48 hrs by SRB assay; type: functional
CAKI-1 = assay: Growth inhibition of human CAKI-1 cells after 48 hrs by SRB assay; type: functional; settings: CAKI-1, 48 h
786-0 = assay: Growth inhibition of human 786-0 cells after 48 hrs by SRB assay; type: functional; settings: 786-0, 48 h
A498 = assay: Growth inhibition of human A498 cells after 48 hrs by SRB assay; type: functional; settings: A498, 48 h
SK-OV-3 = assay: Growth inhibition of human SKOV3 cells after 48 hrs by SRB assay; type: functional; settings: SK-OV-3, 48 h
[4] = Growth inhibition of human NCI-ADR-RES cells after 48 hrs by SRB assay; type: functional
OVCAR-8 = assay: Growth inhibition of human OVCAR8 cells after 48 hrs by SRB assay; type: functional; settings: OVCAR-8, 48 h
[5] = Growth inhibition of human OVCAR4 cells after 48 hrs by SRB assay; type: functional; settings: OVCAR-4, 48 h
[6] = Growth inhibition of human OVCAR5 cells after 48 hrs by SRB assay; type: functional; settings: OVCAR-5, 48 h
OVCAR-3 = assay: Growth inhibition of human OVCAR3 cells after 48 hrs by SRB assay; type: functional; settings: OVCAR-3, 48 h
IGROV-1 = assay: Growth inhibition of human IGROV1 cells after 48 hrs by SRB assay; type: functional; settings: IGROV-1, 48 h
[7] = Growth inhibition of human UACC257 cells after 48 hrs by SRB assay; type: functional; settings: UACC-257, 48 h
UACC-62 = assay: Growth inhibition of human UACC62 cells after 48 hrs by SRB assay; type: functional; settings: UACC-62, 48 h
SK-MEL-5 = assay: Growth inhibition of human SK-MEL-5 cells after 48 hrs by SRB assay; type: functional; settings: SK-MEL-5, 48 h
SK-MEL-28 = assay: Growth inhibition of human SK-MEL-28 cells after 48 hrs by SRB assay; type: functional; settings: SK-MEL-28, 48 h
MDA-MB-435 = assay: Growth inhibition of human MDA-MB-435 cells after 48 hrs by SRB assay; type: functional; settings: MDA-MB-435, 48 h
M14 = assay: Growth inhibition of human M14 cells after 48 hrs by SRB assay; type: functional; settings: M14, 48 h
SNB-75 = assay: Growth inhibition of human SNB75 cells after 48 hrs by SRB assay; type: functional; settings: SNB-75, 48 h
[8] = Growth inhibition of human SF539 cells after 48 hrs by SRB assay; type: functional; settings: SF-539, 48 h
SF-295 = assay: Growth inhibition of human SF295 cells after 48 hrs by SRB assay; type: functional; settings: SF-295, 48 h
SF-268 = assay: Growth inhibition of human SF268 cells after 48 hrs by SRB assay; type: functional; settings: SF-268, 48 h
SW-620 = assay: Growth inhibition of human SW620 cells after 48 hrs by SRB assay; type: functional; settings: SW-620, 48 h
KM12 = assay: Growth inhibition of human KM12 cells after 48 hrs by SRB assay; type: functional; settings: KM12, 48 h
HT-29 = assay: Growth inhibition of human HT-29 cells after 48 hrs by SRB assay; type: functional; settings: HT-29, 48 h
HCT-15 = assay: Growth inhibition of human HCT15 cells after 48 hrs by SRB assay; type: functional; settings: HCT-15, 48 h
[9] = Growth inhibition of human HCC2998 cells after 48 hrs by SRB assay; type: functional; settings: HCC 2998, 48 h
HCT-116 = assay: Growth inhibition of human HCT116 cells after 48 hrs by SRB assay; type: functional; settings: HCT-116, 48 h
COLO 205 = assay: Growth inhibition of human COLO205 cells after 48 hrs by SRB assay; type: functional; settings: COLO 205, 48 h
NCI-H522 = assay: Growth inhibition of human NCI-H522 cells after 48 hrs by SRB assay; type: functional; settings: NCI-H522, 48 h
NCI-H460 = assay: Growth inhibition of human NCI-H460 cells after 48 hrs by SRB assay; type: functional; settings: NCI-H460, 48 h
NCI-H322M = assay: Growth inhibition of human NCI-H322M cells after 48 hrs by SRB assay; type: functional
NCI-H23 = assay: Growth inhibition of human NCI-H23 cells after 48 hrs by SRB assay; type: functional; settings: NCI-H23, 48 h
NCI-H226 = assay: Growth inhibition of human NCI-H226 cells after 48 hrs by SRB assay; type: functional; settings: NCI-H226, 48 h
HOP-62 = assay: Growth inhibition of human HOP62 cells after 48 hrs by SRB assay; type: functional; settings: HOP-62, 48 h
A549 = assay: Growth inhibition of human A549 cells after 48 hrs by SRB assay; type: functional; settings: A549, 48 h
RPMI-8226 = assay: Growth inhibition of human RPMI8226 cells after 48 hrs by SRB assay; type: functional; settings: RPMI-8226, 48 h
SR = assay: Growth inhibition of human SR cells after 48 hrs by SRB assay; type: functional
MOLT-4 = assay: Growth inhibition of human MOLT4 cells after 48 hrs by SRB assay; type: functional; settings: MOLT-4, 48 h
K562 = assay: Growth inhibition of human K562 cells after 48 hrs by SRB assay; type: functional; settings: K562, 48 h
CCRF-CEM = assay: Growth inhibition of human CCRF-CEM cells after 48 hrs by SRB assay; type: functional
HL-60(TB) = assay: Growth inhibition of human HL-60(TB) cells after 48 hrs by SRB assay; type: functional; settings: HL-60, 48 h
Paracentrotus lividus [10] = assay: Antimitotic activity against sea urchin embryo free-swimming blastula model assessed as embryo spinning compound treated at 8 to 10 hrs post-fertilization measured after 0.25 to 20 hrs; type: functional, Blastula stage
Paracentrotus lividus [11] = assay: Antimitotic activity against sea urchin embryo model assessed as cleavage arrest of fertilized egg compound treated at 8 to 20 mins post-fertilization and 45 to 55 mins prior to first mitotic cycle completion measured 2.5 to 5.5 hrs post-fertilization; type: functional
Outline: (§1)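 Fertilized eggs are exposed 8–20 min after fertilization to 2-fold decreasing concentrations. Stocks are 10 mM in DMSO, then diluted 10-fold in 95% EtOH; final DMSO is at most 0.05% and EtOH at most 1%. Embryos are kept as a monolayer, up to 2000 embryos/mL, in filtered seawater at room temperature. The value is the threshold concentration giving cleavage alteration, embryo death before hatching or full mitotic arrest. Duplicates were run.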

Paracentrotus lividus [12] = assay: Antimitotic activity against sea urchin embryo model assessed as cleavage alteration of fertilized egg compound treated at 8 to 20 mins post-fertilization and 45 to 55 mins prior to first mitotic cycle completion measured 2.5 to 5.5 hrs post-fertilization; type: functional; outline: as §1
B16 = assay: Cytotoxicity against mouse B16 cells by MTT assay; type: functional, cell-based

Q: With `COc1ccc(-c2nn[nH]c2-c2cc(OC)c3c(c2)OCO3)cc1` as the compound, how does the GI50 (MDA-MB-468) read?
A: 19 nM

Q: And the GI50 [1]?
A: 22 nM

Q: What about the GI50 (BT-549) of the same compound?
A: 121 nM

Q: What about the GI50 (MDA-MB-231) of the same compound?
A: 45 nM

Q: What about the GI50 (DU-145) of the same compound?
A: 32 nM

Q: And the GI50 (MCF7)?
A: < 10 nM

Q: And the GI50 [2]?
A: 51 nM

Q: And the GI50 (PC-3)?
A: 35 nM

Q: What about the GI50 (TK-10) of the same compound?
A: 14700 nM

Q: What about the GI50 [3] of the same compound?
A: 17 nM

Q: And the GI50 (SN12C)?
A: 61 nM

Q: What about the GI50 (ACHN) of the same compound?
A: 40 nM

Q: What about the GI50 (CAKI-1) of the same compound?
A: 11 nM

Q: And the GI50 (786-0)?
A: 32 nM

Q: What about the GI50 (A498) of the same compound?
A: < 10 nM

Q: And the GI50 (SK-OV-3)?
A: 23 nM

Q: And the GI50 [4]?
A: < 10 nM

Q: What about the GI50 (OVCAR-8) of the same compound?
A: 40 nM

Q: And the GI50 [5]?
A: 518 nM

Q: And the GI50 [6]?
A: 49 nM

Q: What about the GI50 (OVCAR-3) of the same compound?
A: 10 nM

Q: And the GI50 (IGROV-1)?
A: 23 nM

Q: And the GI50 [7]?
A: 23000 nM

Q: And the GI50 (UACC-62)?
A: < 10 nM

Q: What about the GI50 (SK-MEL-5) of the same compound?
A: 29 nM

Q: What about the GI50 (SK-MEL-28) of the same compound?
A: 35 nM

Q: What about the GI50 (MDA-MB-435) of the same compound?
A: < 10 nM

Q: What about the GI50 (M14) of the same compound?
A: 13 nM

Q: And the GI50 (SNB-75)?
A: 16 nM

Q: And the GI50 [8]?
A: 17 nM

Q: What about the GI50 (SF-295) of the same compound?
A: < 10 nM

Q: What about the GI50 (SF-268) of the same compound?
A: 101 nM

Q: What about the GI50 (SW-620) of the same compound?
A: 14 nM

Q: What about the GI50 (KM12) of the same compound?
A: 23 nM

Q: What about the GI50 (HT-29) of the same compound?
A: 34 nM

Q: And the GI50 (HCT-15)?
A: < 10 nM

Q: What about the GI50 [9] of the same compound?
A: 44 nM

Q: What about the GI50 (HCT-116) of the same compound?
A: 19 nM

Q: And the GI50 (COLO 205)?
A: 255 nM

Q: And the GI50 (NCI-H522)?
A: < 10 nM

Q: What about the GI50 (NCI-H460) of the same compound?
A: 11 nM

Q: What about the GI50 (NCI-H322M) of the same compound?
A: 57 nM

Q: What about the GI50 (NCI-H23) of the same compound?
A: 33 nM

Q: And the GI50 (NCI-H226)?
A: 294 nM

Q: What about the GI50 (HOP-62) of the same compound?
A: < 10 nM

Q: And the GI50 (A549)?
A: 24 nM

Q: What about the GI50 (RPMI-8226) of the same compound?
A: 33 nM

Q: And the GI50 (SR)?
A: < 10 nM

Q: And the GI50 (MOLT-4)?
A: 63 nM

Q: What about the GI50 (K562) of the same compound?
A: < 10 nM

Q: And the GI50 (CCRF-CEM)?
A: 26 nM

Q: What about the GI50 (HL-60(TB)) of the same compound?
A: 23 nM

Q: What about the EC (Paracentrotus lividus [10]) of the same compound?
A: 0.05 µM

Q: What about the EC (Paracentrotus lividus [11]) of the same compound?
A: 0.002 µM

Q: And the EC (Paracentrotus lividus [12])?
A: 0.0005 µM

Q: For `COc1cc(/C=C\c2ccc(N)cc2)cc(OC)c1OC`, which IC50 (B16) is on record?
A: 56000 nM
